Bioassay records from PubChem.
This is a sample that favours compounds with a hit; in the whole collection about 2.5% have one here.
Diaphorase inh = diaphorase inhibitors and chemical oxidizers, primary screen, counter-screen for diaphorase-coupled primary assays, biochemical, uHTS, resorufin fluorescence. diaphorase resazurin-to-resorufin fluorescence, NADH, 16 min; bacterial (C. kluyveri) enzyme, not human. inhibition, % at 20 µM. 190,000 compounds, 0.69% hits. AID 1217, 2008;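 active means primary screen inhibition at 20 µM above a set limit, cut at about 50% in these data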
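Assay system: diaphorase enzyme from Clostridium kluyveri. Quantity: enzyme working solution with 0.14 U/mL diaphorase. Schedule: reaction incubation of 16 min at room temperature. Technique: resorufin fluorescence, excitation 544 nm, emission 590 nm. Controls: No-NADH positive control and DMSO neutral control.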
FLuc stim CS = FLuc activators, initial screening, artefact control for FLuc-dependent activation tests, biochemical, ATPlite luminescence | Luciferin 4-monooxygenase (Photinus pyralis), P08659 | ATPlite luciferase biochemical, 10 min; 0 = ATP-free wells, 1 = DMSO control | activation factor at 10 µM | 200,000 tested, under 10 active;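 active means luciferase activation factor, scaled between plate controls, of at least 2 with compound at 10 µM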
Target sequence (P08659 whole entry, looked up): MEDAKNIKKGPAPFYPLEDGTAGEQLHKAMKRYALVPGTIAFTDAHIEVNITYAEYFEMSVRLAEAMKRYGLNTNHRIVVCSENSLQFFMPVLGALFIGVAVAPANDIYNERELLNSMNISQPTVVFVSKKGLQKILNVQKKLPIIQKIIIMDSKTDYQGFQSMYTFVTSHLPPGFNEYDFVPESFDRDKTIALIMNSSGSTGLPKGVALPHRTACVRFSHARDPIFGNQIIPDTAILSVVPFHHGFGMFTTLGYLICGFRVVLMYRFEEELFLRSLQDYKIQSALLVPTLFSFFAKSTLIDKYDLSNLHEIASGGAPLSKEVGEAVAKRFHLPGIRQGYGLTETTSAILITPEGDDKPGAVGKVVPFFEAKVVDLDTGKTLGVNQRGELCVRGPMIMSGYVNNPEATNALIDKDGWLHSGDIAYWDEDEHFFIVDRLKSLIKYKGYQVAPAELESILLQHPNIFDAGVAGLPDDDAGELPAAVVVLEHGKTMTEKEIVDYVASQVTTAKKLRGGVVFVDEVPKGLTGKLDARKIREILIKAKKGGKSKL
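test system = cell-free luciferase reagent | medium = PBS as buffer for the ATP substrate | dosing = test compounds dosed from 2 mM stocks in 100% DMSO | incubation = 10 min at ambient temperature | detection = luminescence measurement of luciferase light output | benchmarks = low control with PBS replacing ATP, high control enzyme plus ATP without compound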
PMI act satM6P = human PMI activators, high substrate, primary screen, biochemical, fluorescence intensity, near-saturating mannose 6-phosphate. activation factor at 20 µM. coupled PMI enzyme assay, resazurin fluorescence, 20 min; stronger effect = higher value; 1 = untreated enzyme, 0 = substrate-free blank. 190,000 compounds, 0.34% hits. AID 1216, 2008;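 active means activation factor of 2 or more at 20 µM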
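Test system: human phosphomannose isomerase with PGI, G6PDH, diaphorase coupling enzymes / Doses: 20 µM compound, 1% DMSO / Times: enzyme reaction with compound 20 min at room temperature / Measured by: Diaphorase-driven resazurin-to-resorufin fluorescence, excitation 544, emission 590 nm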
FLuc inhib CS = firefly luciferase enzyme inhibitors, primary screen, artefact control for luciferase-based inhibitor screens, biochemical, luminescence, ATPLite. 10 min. inhibition, % at 10 µM. 200,000 compounds, 1.5% hits;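 active means inhibition above about 50% when tested at 10 µM, limit read from the data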
PMI activator = activators of human PMI, primary screen, biochemical, fluorescence intensity, near-Km mannose 6-phosphate | Mannose-6-phosphate isomerase (Homo sapiens), P34949 | purified human PMI, coupled resazurin fluorescence, 20 min; stronger effect = higher value; 1 = vehicle control, 0 substrate-free wells | activation factor at 20 µM | 190,000 compounds, 0.005% hits;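 active means activation factor of 2 or more at 20 µM, relative to plate controls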
Diaph act CS = compounds boosting diaphorase resazurin reduction – biochemical, uHTS, resorufin fluorescence, counter-screen for diaphorase-coupled primary assays, primary screen; Diaphorase/resazurin coupled assay, 16 min; stronger effect = higher value; 1 = vehicle wells, 0 = NADH-free wells; activation factor at 20 µM; 190,000 compounds, 0.005% hits; AID 1229, 2008;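 active means diaphorase activity raised at least twofold by the compound at 20 µM; inactive means activation factor below 2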
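Material: bacterial diaphorase enzyme (C. kluyveri); amount: enzyme 0.07 U/mL final; reagent: NADH substrate 0.114 mM plus resazurin dye 0.1 mM, final; doses: single compound dose of 20 µM, 1% DMSO final; timing: 16 min enzyme reaction, ambient temperature; measured by: fluorescence of resorufin, 544 nm excitation, 590 nm emission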
Numbers stand for hits; . = inactive.

SMILES	Diaphorase inh	FLuc stim CS	PMI act satM6P	FLuc inhib CS	PMI activator	Diaph act CS
Cc1sc2nc(-c3ccccn3)[nH]c(=O)c2c1-c1ccccc1	.	.	.	.	.	.
CCN1C(=O)/C(=C/C=C2/CCCN2C)OC1=S	.	.	.	.	.	.
Cc1occc1-c1nnc(SCC(=O)Nc2ccccn2)o1	.	.	.	.	.	.
O=Nc1c2cc(-c3ccccc3)[nH]nc-2c2ccccc12	.	.	.	87.0	.	.
Clc1ccc(-c2cn3c(n2)-c2ccccc2C3)cc1Cl	.	.	.	65.7	.	.
O=C(O)c1cc(-c2ccc(O)cc2)on1	75	.	.	.	.	.
O=C(NCCN1CCOCC1)c1cc(-c2ccc(Cl)cc2)on1	.	.	.	.	.	.
O=C(O)COn1c(-c2ccccc2)nc2ccc(Cl)cc21	.	.	.	68.5	.	.
c1ccc(CSc2ccc3nnc(-c4cccnc4)n3n2)cc1	.	.	.	.	.	.
CN1C(=O)/C(=C\C=C2/CCCN2C)N(C)C1=S	51.5	.	.	.	.	.
C=CCn1c(SCc2nc3c(c(=O)[nH]c(=O)n3CCCC)n2CCC)nnc1-c1ccccc1	.	.	.	.	.	.
Cc1cc(C(=O)NCCC2=CCCCC2)c(C)o1	.	.	.	.	.	.
COC(=O)Cc1ccc(N(Cc2ccccc2F)S(=O)(=O)c2ccc(C)cc2)cc1	.	.	.	.	.	.
N/C(=N\N=C\c1cccc(O)c1)c1nonc1N	.	.	.	.	.	.
C(=N\Nc1ccccn1)/c1ccc(N2CCOCC2)cc1	.	.	.	74.3	.	.
Cc1cc(C)nc(SCc2cc(=O)c(OC(=O)c3ccc(Br)o3)co2)n1	.	.	.	60.1	.	.
Cn1c(=S)ccc2ccccc21	.	.	2.3	.	.	.
Cc1ccc(N(C(C)C(=O)NCc2ccncc2)S(C)(=O)=O)cc1C (configuration not stated)	.	.	.	.	.	.
Cc1ccc(-c2nnc(Nc3ccccc3)o2)cc1	.	.	.	88	.	.
CCn1c2ccc(OC)cc2c2nc3ccccc3nc21	.	.	.	.	.	.
O=C(CC(Nc1ccc(F)cc1)C(=O)O)c1ccccc1 (configuration not stated)	.	.	.	87	.	.
Nc1c(S(=O)(=O)c2cccc(Cl)c2)c2nc3ccccc3nc2n1/N=C/c1ccc(O)c(O)c1	.	.	.	.	.	.
CC(C)(C)NC(=O)/C=C/c1ccc(C(F)(F)F)cc1	.	.	.	.	.	.
O=C(N/N=C/c1ccc(O)cc1)Nc1cccc2nsnc12	.	.	.	.	.	.
O=C(NCc1ccc(Cl)cc1)c1cc([N+](=O)[O-])ccc1Cl	.	.	.	.	.	.
SMILES	Diaphorase inh	FLuc stim CS	PMI act satM6P	FLuc inhib CS	PMI activator	Diaph act CS
C/C(=N\NC(=O)c1cccc(N/N=C(\C)c2ccccc2)c1)c1ccccc1	.	.	2.7	.	.	.
O=C(COc1cccnc1[N+](=O)[O-])N1CCN(C(=O)c2ccco2)CC1	58.9	.	.	.	.	.
COc1ccc(CNC(=O)CN(Cc2ccc(F)cc2)C(=O)c2csnn2)cc1	.	.	.	.	.	.
Cn1c(O)c(N=NC(=O)c2ccccc2O)c2ccccc21	.	.	.	82	.	.
Cc1cc(C)nc(SCc2cc(=O)c(OC(=O)c3ccco3)co2)n1	.	.	.	.	.	.
O=C(c1ccccc1)c1n[nH]c(-c2ccccc2)cc1=O	.	.	.	.	.	.
O=C(Cn1cc([N+](=O)[O-])nc1[N+](=O)[O-])N1CCN(c2ccccc2)CC1	.	.	.	.	.	.
O=C(COC(=O)c1ccc(Cl)nc1)c1ccc2c(c1)OCCO2	.	.	.	88	.	.
CC1=NN(c2ccc(S(=O)(=O)O)cc2C)C(=O)C1	.	.	2.4	.	.	.
CN1C(=S)SC(N(O)C(=O)Nc2ccc(Cl)c(Cl)c2)C1(C)C (configuration not stated)	.	.	.	.	.	.
COc1ccc(/C=N/c2nc3ccccc3n2C)cc1OC	.	.	.	69.7	.	.
Nc1[nH]n(-c2ccccc2)c(=O)c1N=Nc1ccc2c(c1)OCCO2	.	.	.	75.8	.	.
CN(C)c1ccc(/C=C/C(=O)c2ccccc2O)cc1	.	.	.	65.7	.	.
Cc1ccc(NC(=O)CN2C(=O)S/C(=C\c3ccc(-c4cccc(C(=O)O)c4C)o3)C2=O)cc1	.	.	.	.	.	.
CS(=O)(=O)c1ccc2nc(NC(=O)c3ccco3)sc2c1	.	.	.	77	.	.
Cc1ccc2[nH]c(=O)c(C(c3nnnn3C3CCCC3)N3CCCc4ccccc43)cc2c1 (configuration not stated)	62	.	.	.	.	.
CC1CC(C)(C)Nc2ccc(OC(=O)c3ccco3)cc21 (configuration not stated)	.	.	.	60	.	.
Cc1cccc(NC(=O)c2cc3ccccc3o2)c1	.	.	.	66	.	.
COc1ccccc1NC(=O)Nc1cccnc1	.	.	.	.	.	.
Cc1ccc(C(NC(=O)NC(C)c2ccccc2)C(Cl)(Cl)Cl)cc1F (configuration not stated)	.	.	.	.	.	.
CC(C)(C)c1ccc(C(=O)Nc2cccc3c(=O)[nH][nH]c(=O)c23)cc1	.	.	.	70	.	.
Cc1ccc(C(=O)O)cc1-c1ccc(/C=C2/NC(=O)N(c3ccccc3)C2=O)o1	.	.	.	.	.	.
CCOC(=O)c1ccccc1NC(=O)C1CC(=O)N(c2ccccc2)C1 (configuration not stated)	.	.	.	.	.	.
CCC(C)n1c(=S)[nH]c2c(sc3ccc([N+](=O)[O-])cc32)c1=O (configuration not stated)	62.4	.	.	.	.	.
COc1cccc(N2CCN(C(=O)/C=C/c3ccco3)CC2)c1	.	.	.	.	.	.
O=C(O)/C=C/C(=O)Nc1ccccc1-c1ccccc1NC(=O)/C=C/C(=O)O	.	.	.	.	.	.
O=C(Nc1ccc(Cl)c(Cl)c1)Nc1cc(C(=O)NC2CC2)ccc1Cl	.	.	.	.	.	.
